≈ marks a conversion by molar mass, not a printed value. Calls of active or inactive are those of the source. The rule behind the calls is not given here.
Columns and labels:
Leishmania donovani [1] = assay: Antileishmanial activity against promastigote stage Leishmania donovani assessed as growth inhibition after 72 hrs by Alamar blue assay; type: functional, organism-based
[2] = Selectivity index, ratio of IC50 for rhesus monkey LLC-MK2 cells to IC50 for trypomastigote stage of Trypanosoma cruzi Y; type: toxicity, cell-based; details: read-out: Ratio IC50
Summary of the method: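 The ratio divides the LLC-MK2 IC50 by the T. cruzi trypomastigote IC50. LLC-MK2 cells were seeded at 4 × 10^4/well, given compound up to 200 μM for 48 h, and read by MTT. Y-strain trypomastigotes were exposed for 24 h, with MTT read-out. IC50s come from sigmoidal dose–response fits (95% CI), using replicates from at least two independent assays.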

Leishmania infantum [3] = assay: Leishmanicidal activity against promastigote stage of Leishmania infantum MHOM/BR/1972/LD assessed as increase in reactive oxygen species production at 2 uM measured after 60 mins by H2DCf-DA probe-based fluorimetric microplate reader analysis relative to control; type: functional
Summary of the method: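 Promastigotes (2 × 10^6/well) given 2 μM compound for 60 min, then H2DCf-DA (5 μM) for 15 min; fluorescence at 485/520 nm. Oligomycin (20 μM) as positive control; data normalized with oligomycin-treated parasites as 100% and untreated as 0%.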

Leishmania infantum [4] = assay: Antileishmanial activity against promastigote stage of Leishmania infantum MHOM/BR/1972/LD assessed as reduction of cell viability after 48 hrs by MTT assay; type: functional, organism-based
Summary of the method: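 L. infantum promastigotes exposed to alkaloids dissolved in DMSO, diluted in M-199 medium, highest concentration 156 μM, with internal controls; viability read by MTT after 48 h incubation. IC50 from sigmoidal dose–response curves, mean and standard deviation of replicates from at least two independent assays, with 95% CI.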

Leishmania infantum [5] = assay: Antileishmanial activity against promastigote stage of Leishmania infantum MHOM/BR/1972/LD assessed as increase in membrane permeability at 2 uM measured at 60 mins by SYTOX green staining-based fluorimetric microplate reader analysis
Trypanosoma cruzi [6] = assay: Antitrypanosomal activity against trypomastigote stage of Trypanosoma cruzi Y assessed as inhibition of cell viability after 24 hrs by MTT assay; type: functional, organism-based
Summary of the method: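 T. cruzi Y-strain trypomastigotes incubated with alkaloids for 24 h; viability by MTT. Benznidazole as standard drug control. IC50 from sigmoidal dose–response curves, mean and standard deviation of replicates from at least two independent assays, 95% CI.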

LLC-MK2 = assay: Cytotoxicity against rhesus monkey LLC-MK2 cells assessed as inhibition of cell viability after 48 hrs by MTT assay; type: cell-based; details: Macaca mulatta, LLC-MK2, 48 h
Summary of the method: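 LLC-MK2 rhesus monkey kidney cells seeded at 4 × 10^4 per well, exposed to alkaloids at up to 200 μM for 48 h; viability by MTT. IC50 from sigmoidal dose–response fits with 95% CI, replicates from at least two independent assays.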

Leishmania infantum [7] = assay: Leishmanicidal activity against promastigote stage of Leishmania infantum MHOM/BR/1972/LD assessed as reduction of mitochondrial membrane potential at 2 uM measured after 60 mins by MitoTracker Red CM-H2XROS dye-based fluorimetric microplate reader analysis relative to control; type: functional; design: scale not given: the % may be the effect or the level left
Summary of the method: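 L. infantum promastigotes at 2 × 10^6/well exposed to 2 μM compound for 60 min, then MitoTracker Red CM-H2XROS (500 nM) added; fluorescence at excitation 540 nm / emission 595 nm. Controls: DMSO, compound alone, untreated parasites, medium without cells.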

Leishmania infantum [8] = assay: Antileishmanial activity against intracellular amastigote stage of Leishmania infantum MHOM/BR/1972/LD infected in BALB/c mouse peritoneal macrophages assessed as reduction of parasite burden after 120 hrs by Giemsa staining assay; type: functional, organism-based
Summary of the method: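 Peritoneal macrophages from BALB/c mice (collected in RPMI-1640 with 10% FBS, 37 °C, 5% CO2) infected with L. infantum amastigotes from spleens of infected hamsters, at a 1:10 macrophage:amastigote ratio. Compound exposure for 120 h, then Giemsa staining; infected macrophages counted out of 500 cells. Miltefosine as standard drug control.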

Trypanosoma cruzi [9] = assay: Potency index, ratio of benznidazole IC50 to compound IC50 for trypomastigote stage of Trypanosoma cruzi Y; type: functional
Leishmania donovani [10] = assay: Antileishmanial activity against Leishmania donovani; type: functional, organism-based
A549 = assay: Cytotoxicity against human A549 cells; type: functional, cell-based
HeLa = assay: Cytotoxicity against human HeLa cells; type: functional, cell-based
MCF7 = assay: Cytotoxicity against human MCF7 cells; type: functional, cell-based
[11] = Cytotoxicity against human MCF10A cells; type: cell-based; details: mcf-10a
[12] = system: Trypanosoma brucei brucei; assay: Antitrypanosomal activity against Trypanosoma brucei brucei GUTat 3.1 after 72 hrs by Alamar blue assay; type: functional, organism-based; details: GUTat 3.1, 72 h

`CCC1C=CCC[C@@]2(C[C@@H]3CC[C@@H]4[C@H](C(=O)OCCCCCCCCCCCCCCCC(=O)N(CCCN)C[C@@H](O)CCN)[C@]5(CCC[C@@H](C)O5)NC(=N2)N34)O1` (stereo partly specified) gave an IC50 (Leishmania donovani [1]) of 6.8 µg/mL (≈ 8.49 µM).
With `CCCCCCCC[C@@H]1C[C@@H]2CC[C@H]3[C@@H](C(=O)OC(C)CCCCCCC[C@@H]4C[C@@H]5CC[C@@H]6C[C@H](C)NC(=N4)N65)[C@@H](C)N=C(N1)N23` (stereo partly specified) [NORBATZELLADINE L] the selectivity ratio [2] was 12, the Activity (Leishmania infantum [3]) was 65% and the IC50 (Leishmania infantum [4]) was 2 µM. For the same molecule, the Activity (Leishmania infantum [5]) was 82%, the IC50 (Trypanosoma cruzi [6]) was 7 µM and the IC50 (LLC-MK2) was 85 µM. The Activity (Leishmania infantum [7]) was 30%, the Activity (Leishmania infantum [8]) was “inactive” and the “Ratio IC50” value (Trypanosoma cruzi [9]) was 54.
In the case of `CCCCCCC[C@@H]1C[C@@H]2CCC3=C(C(=O)OCCCCCCC[C@@H]4C[C@@H]5CC[C@@H]6C[C@H](C)NC(=N4)N65)C(C)N=C(N1)N32` (stereo partly specified), the IC50 (Leishmania donovani [1]) is reported as 8.5 µg/mL (≈ 14.3 µM).
Work on `CCCCCCCCC[C@@H]1C[C@@H]2CC[C@H]3[C@@H](C(=O)OC(C)CCCCCCC[C@@H]4C[C@@H]5CC[C@@H]6C[C@H](C)NC(=N4)N65)[C@@H](C)N=C(N1)N23` (stereo partly specified) [BATZELLADINE L] yielded a selectivity ratio [2] of 7, an IC50 (Leishmania infantum [4]) of 2 µM and an Activity (Leishmania infantum [5]) of 43%. For the same molecule, the IC50 (Trypanosoma cruzi [6]) was 2 µM, the IC50 (LLC-MK2) was 22 µM and the IC50 (Leishmania donovani [1]) was 1.9 µg/mL (≈ 2.91 µM). For the same molecule, the Activity (Leishmania infantum [7]) was 35%, the Activity (Leishmania infantum [8]) was “inactive” and the “Ratio IC50” value (Trypanosoma cruzi [9]) was 54.
Work on `CCCC[C@H]1c2nc(=N)[nH]c3c2[C@H](CC3)C[C@@H]1C` yielded an IC50 (Leishmania donovani [10]) of 17 µg/mL (≈ 69.3 µM).
`CCCCCCCCC[C@@H]1C[C@@H]2CC[C@H]3[C@@H](C(=O)OCCCCNC(=N)N)[C@@H](C)N=C(N1)N23` gave an IC50 (Leishmania infantum [4]) of 2 µM, an IC50 (Trypanosoma cruzi [6]) of 64 µM and an IC50 (LLC-MK2) of 130 µM. For the same molecule, the Activity (Leishmania infantum [8]) was “inactive”.
`O=C(Cn1ccnc1[N+](=O)[O-])NCc1ccccc1` [BENZNIDAZOLE] showed an IC50 (Trypanosoma cruzi [6]) of 441 µM and an IC50 (LLC-MK2) of 477 µM.
With `CCCCCCCCCc1cc2n(c(=N)n1)CCC2` the IC50 (Leishmania infantum [4]) was 2 µM, the IC50 (Trypanosoma cruzi [6]) was 8 µM and the Activity (A549) was “inactive”. The IC50 (LLC-MK2) was 26 µM, the Activity (HeLa) was “inactive” and the Activity (MCF7) was “inactive”. The Activity (Leishmania infantum [8]) was “inactive”, the “Ratio IC50” value (Trypanosoma cruzi [9]) was 54 and the Activity [11] was “Non-toxic”.
`CC/C=C/CCC[C@@H]1C[C@@H]2CC[C@@H]3C[C@@H](CCCCCCC)NC(=[N+]32)N1.O=C([O-])C(F)(F)F` gave an IC50 [12] of 0.24 µg/mL.
`CCCCCCC[C@@H]1C[C@@H]2CC[C@H]3[C@@H](C(=O)O[C@H](C)CCCCCCC[C@@H]4C[C@@H]5CC[C@@H]6C[C@H](C)N=C(N4)N65)[C@@H](C)N=C(N1)N23` gave an IC50 (Leishmania infantum [4]) of 4 µM, an IC50 (Trypanosoma cruzi [6]) of 5 µM and an IC50 (LLC-MK2) of 10 µM. The Activity (Leishmania infantum [8]) was “inactive” and the “Ratio IC50” value (Trypanosoma cruzi [9]) was 54.
In the case of `CCCCCCC[C@H]1C[C@H]2CCC3=C(C(=O)OCCCCNC(=N)N)C(CCCCC)N=C(N1)N32` (stereo partly specified), the IC50 (Leishmania donovani [1]) is reported as 5.5 µg/mL (≈ 11.3 µM).
Work on `CCCCCCCCCCCCCCCCOP(=O)([O-])OCC[N+](C)(C)C` [MILTEFOSINE] yielded an IC50 (Leishmania infantum [4]) of 16 µM and an IC50 (LLC-MK2) of 122 µM.
Molecule `CCCCC[C@@H]1C[C@H]2CC[C@H]3C[C@@H](CCCCC)NC(=[N+]23)N1.O=C([O-])C(F)(F)F` has an IC50 [12] of 0.24 µg/mL.

Source: ChEMBL document CHEMBL3580607, “Anti-parasitic Guanidine and Pyrimidine Alkaloids from the Marine Sponge Monanchora arbuscula” (J Nat Prod, 2015)
